Laboratory results published in ChEMBL document CHEMBL1137716, “Novel modifications in the series of O-(2-phthalimidoethyl)-N-substituted thiocarbamates and their ring-opened congeners as non-nucleoside HIV-1 reverse transcriptase inhibitors” (Eur J Med Chem, 2009).
Active and inactive are the calls of the source. No rule for the calls is given here.

Experiments:
[1] = test system: Human immunodeficiency virus 1; experiment: Antiviral activity against HIV1 3B Y181C/K103N double mutant in human MT4 cells assessed as protection against viral induced cytopathogenicity by MTT assay; assay type: functional, organism-based
Method in brief: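 MT-4 cells infected with HIV-1 carrying the NNRTI-resistance mutation were assayed for protection from virus-induced cytopathogenicity, read out as cell viability by MTT. EC50 is the compound concentration giving 50% protection. Values are means of three separate experiments, with variation among triplicate samples under 10%. Efavirenz served as the reference.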

[2] = Cytotoxicity against mock-infected human MT4 cells by MTT assay; assay type: cell-based
Method in brief: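 Mock-infected MT-4 cells, tested in parallel with the antiviral assay; viability read by MTT method; CC50 is the concentration lowering viability by 50%; mean of three separate experiments, triplicate variation under 10%.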

[3] = Selectivity index, ratio of CC50 for human MT4 cells to EC50 for HIV1 3B; assay type: toxicity, cell-based; details: read-out: Ratio CC50/EC50
Method in brief: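 Ratio of CC50 in mock-infected MT-4 cells to EC50 for protection from HIV-1 cytopathogenicity, both read by MTT method.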

[4] = test system: Human immunodeficiency virus 1; experiment: Antiviral activity against wild type HIV1 3B in human MT4 cells assessed as protection against viral induced cytopathogenicity by MTT assay; assay type: functional, organism-based; details: Human immunodeficiency virus 1, 3B
Method in brief: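 MT-4 cells infected with HIV-1; 50% protection from virus-induced cytopathogenicity read by MTT method; EC50 in micromolar; mean of three separate experiments, triplicate samples varying under 10%.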

Row | SMILES | Activity [1] | CC50 [2] | selectivity ratio [3] | EC50 [4]
1 | C[C@@H](COC(=S)Nc1ccc(Cl)cc1)N1C(=O)c2ccccc2C1=O | inactive | 84 µM | 420 | 0.2 µM
2 | N#Cc1ccc(NC(=S)OCCN2C(=O)c3ccccc3C2=O)cc1 |  |  |  | 0.07 µM
3 | O=C1c2ccccc2C(=O)N1CCOC(=S)Nc1ccc(I)cc1 |  |  |  | 0.02 µM
4 | Cc1cccc(C)c1NC(=S)OCCN1C(=O)c2ccccc2C1=O |  | > 100 µM | > 1.3 | 75 µM
5 | CCCCNC(=S)OCCN1C(=O)c2ccccc2C1=O | inactive | > 100 µM | > 13.9 | 7.2 µM
6 | CC(C)(C)CC(C)(C)NC(=S)OCCN1C(=O)c2ccccc2C1=O | inactive | > 100 µM | > 1.7 | 60 µM
7 | Cc1cccc(Cl)c1NC(=S)OCCN1C(=O)c2ccccc2C1=O |  | > 100 µM | > 4.3 | 23 µM
8 | Cc1ccc2c(c1)C(=O)N(CCOC(=S)Nc1ccc(Cl)c(Cl)c1)C2=O | inactive | 50 µM | 250 | 0.2 µM
9 | Cc1cc(Cl)ccc1NC(=S)OCCN1C(=O)c2ccccc2C1=O |  | > 100 µM | > 3.7 | 27 µM
10 | O=C1c2ccccc2C(=O)N1CCOC(=S)Nc1ccc(Cl)cc1Cl |  | > 100 µM |  | > 100 µM
11 | Cc1ccc2c(c1)C(=O)N(CCOC(=S)NC1CCCCC1)C2=O | inactive | > 100 µM | > 333 | 0.3 µM
12 | O=C1c2ccccc2C(=O)N1CCOC(=S)Nc1ccc(Cl)cc1 |  |  |  | 0.04 µM
13 | O=C(O)c1ccccc1C(=O)NCCOC(=S)Nc1c(F)c(F)cc(F)c1F | inactive | > 100 µM | > 1.4 | 71 µM
14 | Cc1ccc(NC(=S)OCCN2C(=O)c3ccc(C(C)(C)C)cc3C2=O)cc1 | inactive | 42 µM | 28 | 1.5 µM
15 | O=C1c2ccccc2C(=O)N1CCOC(=S)Nc1ccc(Cl)c(C(F)(F)F)c1 |  | 84 µM | 10.5 | 8 µM
16 | COc1ccc(NC(=S)OCCN2C(=O)c3ccccc3C2=O)cc1OC | inactive | > 100 µM | > 28.6 | 3.5 µM
17 | O=C1c2ccccc2C(=O)N1CCOC(=S)Nc1ccc(Cl)c(Cl)c1 | inactive | > 100 µM | > 500 | 0.2 µM
18 | Cc1ccc(NC(=S)OC[C@@H](C)NC(=O)c2ccccc2C(=O)O)cc1 | inactive | > 100 µM | > 43.5 | 2.3 µM
19 | Cc1cc(Br)ccc1NC(=S)OCCN1C(=O)c2ccccc2C1=O |  | > 100 µM | > 5.3 | 19 µM
20 | O=C1c2ccccc2C(=O)N1CCOC(=S)Nc1ccc(Cl)c(Cl)c1Cl | inactive | > 100 µM | > 9.1 | 11 µM
21 | CC(=O)c1ccc(NC(=S)OCCN2C(=O)c3ccc(C)cc3C2=O)cc1 | inactive | > 100 µM | > 1430 | 0.07 µM
22 | O=C1c2ccccc2C(=O)N1CCOC(=S)Nc1c(Cl)cc(Cl)cc1Cl | inactive | > 100 µM | > 10 | 10 µM

Row | SMILES | Activity [1] | CC50 [2] | selectivity ratio [3] | EC50 [4]
23 | O=C1c2ccccc2C(=O)N1CCOC(=S)Nc1ccc(F)cc1 |  |  |  | 0.1 µM
24 | Cc1ccc2c(c1)C(=O)N(CCOC(=S)Nc1ccc(Cl)c(C(F)(F)F)c1)C2=O | inactive | 43 µM | 17.9 | 2.4 µM
25 | Cc1ccc(NC(=S)OCCN2C(=O)c3ccccc3C2=O)cc1Cl | inactive | > 100 µM | > 125 | 0.8 µM
26 | COc1ccc(NC(=S)OCCN2C(=O)c3ccccc3C2=O)cc1 |  |  |  | 0.03 µM
27 | CCc1ccc(NC(=S)OCCN2C(=O)c3ccccc3C2=O)cc1 |  |  |  | 0.08 µM
28 | O=C1c2ccccc2C(=O)N1CCOC(=S)Nc1cc(F)ccc1F | inactive | > 100 µM | > 12.5 | 8 µM
29 | O=C1c2ccccc2C(=O)N1CCOC(=S)Nc1c(F)c(F)cc(F)c1F | inactive | > 100 µM | > 10 | 10 µM
30 | Cc1ccc(NC(=S)OCCN2C(=O)c3ccccc3C2=O)cc1 |  |  |  | 0.02 µM
31 | O=C1c2ccccc2C(=O)N1CCOC(=S)NC1CCCC1 |  | > 100 µM | > 9.1 | 11 µM
32 | O=C1c2ccccc2C(=O)N1CCOC(=S)Nc1cc(Cl)cc(Cl)c1 |  | > 100 µM | > 8 | 12 µM
33 | Cc1ccc(NC(=S)OCCNC(=O)c2ccccc2C(=O)O)c(C)c1 |  | > 100 µM | > 1.9 | 53 µM
34 | O=C1c2ccccc2C(=O)N1CCOC(=S)NCC1CCCCC1 | inactive | > 100 µM | > 91 | 1.1 µM
35 | O=C1c2ccccc2C(=O)N1CCOC(=S)NC1CCCCCCC1 |  | > 100 µM | > 167 | 0.6 µM
36 | O=C1c2ccccc2C(=O)N1CCOC(=S)Nc1cccc(Cl)c1Cl |  | > 100 µM | > 3.3 | 30 µM
37 | O=C(O)c1ccccc1C(=O)NCCOC(=S)Nc1c(F)cc(F)cc1F | inactive | > 100 µM | > 13.9 | 7.2 µM
38 | C[C@@H](COC(=S)Nc1ccc(Cl)cc1)NC(=O)c1ccccc1C(=O)O | inactive | > 100 µM | > 43.5 | 2.3 µM
39 | O=C1c2ccccc2C(=O)N1CCOC(=S)Nc1c(F)cccc1F | inactive | > 100 µM | > 14.3 | 7 µM
40 | Cc1ccc(Cl)cc1NC(=S)OCCN1C(=O)c2ccccc2C1=O |  | > 100 µM |  | > 100 µM
41 | O=C(O)c1ccccc1C(=O)NCCOC(=S)Nc1cc(F)ccc1F | inactive | > 100 µM | > 2 | 51 µM
42 | O=C1c2ccccc2C(=O)N1CCOC(=S)NC1CC1 |  | > 100 µM |  | > 100 µM
43 | COc1ccc(CCNC(=S)OCCNC(=O)c2ccccc2C(=O)O)cc1OC | inactive | 100 µM | 1.6 | 63 µM
44 | O=C1c2ccccc2C(=O)N1CCOC(=S)Nc1cc(F)cc(F)c1 | inactive | > 100 µM | > 11.1 | 9 µM

Row | SMILES | Activity [1] | CC50 [2] | selectivity ratio [3] | EC50 [4]
45 | C=CCNC(=S)OCCN1C(=O)c2ccccc2C1=O |  | > 100 µM |  | > 100 µM
46 | O=C1c2ccccc2C(=O)N1CCOC(=S)Nc1c(F)cc(F)cc1F | inactive | > 100 µM | > 50 | 2 µM
47 | O=C1c2ccccc2C(=O)N1CCOC(=S)Nc1c(Cl)cccc1Cl |  | > 100 µM | > 4.8 | 21 µM
48 | Cc1ccc2c(c1)C(=O)N(CCOC(=S)Nc1ccc(Cl)cc1)C2=O |  |  |  | 0.025 µM
49 | O=C1c2ccccc2C(=O)N1CCOC(=S)NCCc1ccccc1 | inactive | > 100 µM | > 10.9 | 9.2 µM
50 | Cc1cc(C)cc(NC(=S)OCCN2C(=O)c3ccccc3C2=O)c1 |  | > 100 µM | > 25 | 4 µM
51 | O=C1c2ccccc2C(=O)N1CCOC(=S)Nc1cc(Cl)ccc1Cl |  | > 100 µM | > 2.4 | 42 µM
52 | COc1ccc(NC(=S)OCCNC(=O)c2ccccc2C(=O)O)cc1OC |  | > 100 µM | > 6.2 | 16 µM
53 | O=C1c2ccccc2C(=O)N1CCOC(=S)NCc1ccco1 | inactive | > 100 µM |  | > 100 µM
54 | O=C1c2ccccc2C(=O)N1CCOC(=S)NCc1ccccc1 |  | > 100 µM | > 3.8 | 26 µM
55 | Cc1ccc2c(c1)C(=O)N(CCOC(=S)Nc1ccc(Br)cc1)C2=O | inactive | 59 µM | 7380 | 0.008 µM
56 | Cc1ccc(NC(=S)OCCNC(=O)c2ccccc2C(=O)O)cc1Cl |  | > 100 µM | > 23.2 | 4.3 µM
57 | Cc1ccc(Cl)cc1NC(=S)OCCNC(=O)c1ccccc1C(=O)O |  | > 100 µM | > 3.3 | 30 µM
58 | COc1ccc(C)cc1NC(=S)OCCNC(=O)c1ccccc1C(=O)O |  | > 100 µM | > 1.1 | 88 µM
59 | O=C1c2ccccc2C(=O)N1CCOC(=S)Nc1ccccc1 |  |  |  | 1.2 µM
60 | COc1ccc(Cl)cc1NC(=S)OCCN1C(=O)c2ccccc2C1=O |  | > 100 µM | > 2.1 | 48 µM
61 | Cc1ccc(NC(=S)OCCN2C(=O)c3ccccc3C2=O)c(C)c1 |  | > 100 µM | > 16.7 | 6 µM
62 | CC(=O)c1ccc(NC(=S)OCCN2C(=O)c3ccccc3C2=O)cc1 |  |  |  | 0.14 µM
63 | CC(COC(=S)Nc1ccc(Cl)cc1)N1C(=O)c2ccccc2C1=O (racemic) |  |  |  | 0.05 µM
64 | O=C1c2ccccc2C(=O)N1CCOC(=S)Nc1ccc([N+](=O)[O-])cc1Cl |  | > 100 µM |  | > 100 µM
65 | O=C1c2ccccc2C(=O)N1CCOC(=S)Nc1ccc(Br)cc1 |  |  |  | 0.03 µM
